Measurements: ChEMBL document CHEMBL4020824, “Discovery of Potent and Orally Bioavailable Dihydropyrazole GPR40 Agonists” (J Med Chem, 2018)
Active and inactive are the calls of the source.

Tests used:
[1] = Volume of distribution at steady state in Beagle dog at 0.5 mg/kg, iv administered as single dose measured up to 24 hrs post dose by LC-MS/MS analysis; type: ADME, organism-based, Canis lupus familiaris; conditions: in vivo, read-out: Vdss
[2] = Half life in CD1 mouse at 1 mg/kg, iv administered as bolus dose or 1 mg/kg, po administered as single dose measured up to 24 hrs post dose by LC-MS/MS analysis; type: ADME, organism-based; conditions: in vivo
[3] = Stability in rat liver microsomes assessed as parent compound remaining at 1 to 3 uM incubated for 20 mins in presence NADPH measured up to 90 mins by LC/MS/MS analysis; type: ADME, microsome; conditions: liver microsomes, read-out: Stability
Method in brief: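 Human or rat liver microsomal incubations. The read-outs were % parent remaining, % D-ring dealkylation metabolites, % GSH adducts, and half-life (min). The metabolites followed were CYP450-mediated oxidative de-alkylation products (phenols) and GSH conjugates.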

[4] = species: Homo sapiens; assay: Inhibition of FFAR (unknown origin) at <10 uM
Method in brief: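 Part of a proprietary selectivity counterscreen panel covering GPCRs (including the related free fatty acid receptors), nuclear hormone receptors, transporters, ion channels and hERG. Activity was scored against a 10 µM threshold.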

[5] = test system: Mus musculus; assay: Antidiabetic activity in C57BL/6J mouse assessed as effect on active GLP-1 levels at 3 mg/kg, po administered 1 hr prior to glucose challenge measured after 120 mins during OGTT assay by ELISA; type: functional, organism-based
[6] = Cmax in cynomolgus monkey at 1 mg/kg, po administered as single dose measured up to 24 hrs post dose by LC-MS/MS analysis; type: ADME, organism-based, Macaca fascicularis; design: dose 1 mg/kg, route oral; conditions: in vivo
[7] = Tmax in Beagle dog at 1 mg/kg, po administered as single dose measured up to 24 hrs post dose by LC-MS/MS analysis; type: ADME, organism-based, Canis lupus familiaris; conditions: in vivo
[8] = test system: Mus musculus; assay: Antidiabetic activity in C57BL/6J mouse assessed as glucose lowering effect at 0.1 mg/kg, po administered 1 hr prior to glucose challenge measured after 120 mins by IPGTT; type: functional, organism-based
[9] = molecular target: Voltage-gated inwardly rectifying potassium channel KCNH2 (Homo sapiens, UniProt Q12809); assay: Inhibition of human ERG (unknown origin) at <10 uM
[10] = Oral bioavailability in Sprague-Dawley rat at 3 mg/kg administered via gavage as single dose measured up to 24 hrs post dose by LC-MS/MS analysis; type: ADME, organism-based; conditions: in vivo
[11] = Half life in cynomolgus monkey at 0.5 mg/kg, iv administered as single dose measured up to 24 hrs post dose by LC-MS/MS analysis; type: ADME, organism-based, Macaca fascicularis; conditions: in vivo

Sequence of Voltage-gated inwardly rectifying potassium channel KCNH2 (Q12809 whole entry): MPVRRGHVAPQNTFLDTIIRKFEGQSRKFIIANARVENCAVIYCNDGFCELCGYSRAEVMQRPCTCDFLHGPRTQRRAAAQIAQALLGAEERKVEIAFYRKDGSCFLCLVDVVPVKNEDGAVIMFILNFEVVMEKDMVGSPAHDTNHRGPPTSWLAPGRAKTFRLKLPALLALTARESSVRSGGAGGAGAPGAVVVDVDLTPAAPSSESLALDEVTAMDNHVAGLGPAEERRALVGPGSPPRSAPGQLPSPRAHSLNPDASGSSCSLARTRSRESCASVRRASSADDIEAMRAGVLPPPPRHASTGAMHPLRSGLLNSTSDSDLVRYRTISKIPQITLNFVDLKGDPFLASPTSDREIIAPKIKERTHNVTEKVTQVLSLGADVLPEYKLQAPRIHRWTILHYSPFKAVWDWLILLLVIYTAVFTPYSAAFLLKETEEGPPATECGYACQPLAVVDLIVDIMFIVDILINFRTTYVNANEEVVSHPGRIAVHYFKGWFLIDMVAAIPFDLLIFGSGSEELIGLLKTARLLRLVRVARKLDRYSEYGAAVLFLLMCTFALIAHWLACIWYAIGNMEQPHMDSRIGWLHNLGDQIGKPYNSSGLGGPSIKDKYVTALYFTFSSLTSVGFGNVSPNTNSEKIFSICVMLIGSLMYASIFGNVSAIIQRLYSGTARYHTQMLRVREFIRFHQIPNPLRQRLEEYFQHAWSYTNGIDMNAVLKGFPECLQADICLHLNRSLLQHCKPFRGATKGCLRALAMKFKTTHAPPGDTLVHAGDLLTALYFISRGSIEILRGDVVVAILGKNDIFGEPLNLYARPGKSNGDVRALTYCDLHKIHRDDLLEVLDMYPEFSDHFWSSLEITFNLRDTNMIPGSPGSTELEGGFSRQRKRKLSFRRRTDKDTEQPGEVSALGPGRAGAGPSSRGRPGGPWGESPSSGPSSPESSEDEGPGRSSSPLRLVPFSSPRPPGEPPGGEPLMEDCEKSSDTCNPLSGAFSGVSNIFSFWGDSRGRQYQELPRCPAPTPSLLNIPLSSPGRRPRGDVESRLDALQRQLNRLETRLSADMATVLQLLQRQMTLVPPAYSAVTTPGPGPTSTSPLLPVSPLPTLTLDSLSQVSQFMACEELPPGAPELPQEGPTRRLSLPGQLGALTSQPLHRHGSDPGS

Vd [1]: 0.6 L/kg
half-life [2]: 3.1 h
remaining at 20 min, up to 3 µM [3]: 75%
inhibition [4]: inactive
Cmax [6]: 1400 nM
Tmax [7]: 0.8 h
bioavailability [10]: 47%
half-life [11]: 13 h
Structure (SMILES): COc1cc(N2CC[C@@H](Oc3ccc(N4N=C(C(F)(F)F)[C@@H](C)[C@@H]4CC(=O)O)cc3)[C@H](C)C2)c(Cl)cn1
Activity [5]: inactive
Activity [8]: Active
inhibition (INH) [9]: Not Active
